Laboratory results taken from ChEMBL document CHEMBL4619737, “Influence of side-chain changes on histone deacetylase inhibitory and cytotoxicity activities of curcuminoid derivatives” (Bioorg Med Chem Lett, 2020).
In brackets after ≈: the same amount, converted by molar mass. Activity calls are given as the source filed them. The calls are words filed in the database; no cut-off is given here.

Columns and labels:
Histone deacetylase 1 = Histone deacetylase 1 (Homo sapiens, UniProt Q13547); assay: Inhibition of HDAC1 (unknown origin)
MCF7 [1] = assay: Antiproliferative activity against human MCF7 cells incubated for 72 hrs by MTT assay; type: functional, cell-based; details: MCF7, 72 h
HeLa [2] = assay: Antiproliferative activity against human HeLa cells incubated for 72 hrs by MTT assay; type: functional, cell-based
HeLa [3] = assay: Antiproliferative activity against human HeLa cells incubated for 48 hrs by MTT assay; type: functional, cell-based
HeLa [4] = assay: Antiproliferative activity against human HeLa cells incubated for 24 hrs by MTT assay; type: functional, cell-based
HCT-116 [5] = assay: Antiproliferative activity against human HCT116 cells incubated for 48 hrs by MTT assay; type: functional, cell-based; details: HCT-116, 48 h
Vero [6] = assay: Cytotoxicity against African green monkey Vero cells assessed as reduction in cell viability incubated for 72 hrs by MTT assay; type: cell-based; details: Chlorocebus sabaeus
HCT-116 [7] = assay: Antiproliferative activity against human HCT116 cells incubated for 72 hrs by MTT assay; type: functional, cell-based; details: HCT-116, 72 h
MCF7 [8] = assay: Antiproliferative activity against human MCF7 cells incubated for 24 hrs by MTT assay; type: functional, cell-based; details: MCF7, 24 h
MCF7 [9] = assay: Antiproliferative activity against human MCF7 cells incubated for 48 hrs by MTT assay; type: functional, cell-based; details: MCF7, 48 h
Vero [10] = assay: Cytotoxicity against African green monkey Vero cells assessed as reduction in cell viability incubated for 48 hrs by MTT assay; type: cell-based; details: Chlorocebus sabaeus
Histone deacetylase 2 = Histone deacetylase 2 (Homo sapiens, UniProt Q92769); assay: Inhibition of HDAC2 (unknown origin)
Vero [11] = assay: Cytotoxicity against African green monkey Vero cells assessed as reduction in cell viability incubated for 24 hrs by MTT assay; type: cell-based; details: Chlorocebus sabaeus
Histone deacetylase 8 = biological target: T1, Histone deacetylase 8 (Homo sapiens, UniProt Q9BY41); assay: Inhibition of HDAC8 (unknown origin)
T1 sequence (Q9BY41 whole entry): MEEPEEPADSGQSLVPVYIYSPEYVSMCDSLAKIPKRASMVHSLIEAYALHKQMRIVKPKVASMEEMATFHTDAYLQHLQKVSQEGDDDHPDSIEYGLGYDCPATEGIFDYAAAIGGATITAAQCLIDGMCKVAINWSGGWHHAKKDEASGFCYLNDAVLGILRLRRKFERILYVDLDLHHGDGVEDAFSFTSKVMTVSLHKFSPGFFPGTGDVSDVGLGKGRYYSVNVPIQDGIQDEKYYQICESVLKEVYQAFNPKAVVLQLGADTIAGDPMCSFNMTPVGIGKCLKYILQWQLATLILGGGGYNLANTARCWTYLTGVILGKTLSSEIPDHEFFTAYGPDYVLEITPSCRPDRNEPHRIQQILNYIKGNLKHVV

HCT-116 [12] = assay: Antiproliferative activity against human HCT116 cells incubated for 24 hrs by MTT assay; type: functional, cell-based; details: HCT-116, 24 h
Histone deacetylase = assay: Inhibition of HDAC in human HeLa cell nuclear extract using fluor-de-lys as substrate by spectrofluorometric analysis; type: cell-free
[13] = biological target: Histone deacetylase (Homo sapiens) (UniProt Q13547+O15379+Q9UBN7+Q92769+Q9UQL6+Q8WUI4+Q9BY41+Q96DB2+P56524+Q9UKV0+Q969S8); assay: Inhibition of HDAC in human HCT116 cells assessed as accumulation of acetylated histone H3 levels at 40 ug/ml incubated for 24 hrs by Western blot analysis; type: cell-based; details: HCT-116
Procedure, shortened: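 HCT116 cells exposed for 24 h to compound at 10–60 μg/mL, with a 1:1 (v/v) absolute ethanol/DMSO vehicle control. Cells were harvested, and extracted proteins were separated by SDS-PAGE. Acetylated H3 was detected by immunoblotting with ERK1/2 as the loading control. Band intensities were quantified by densitometry and expressed as fold relative to the internal control.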

Chain of Histone deacetylase 1 (Q13547 whole entry): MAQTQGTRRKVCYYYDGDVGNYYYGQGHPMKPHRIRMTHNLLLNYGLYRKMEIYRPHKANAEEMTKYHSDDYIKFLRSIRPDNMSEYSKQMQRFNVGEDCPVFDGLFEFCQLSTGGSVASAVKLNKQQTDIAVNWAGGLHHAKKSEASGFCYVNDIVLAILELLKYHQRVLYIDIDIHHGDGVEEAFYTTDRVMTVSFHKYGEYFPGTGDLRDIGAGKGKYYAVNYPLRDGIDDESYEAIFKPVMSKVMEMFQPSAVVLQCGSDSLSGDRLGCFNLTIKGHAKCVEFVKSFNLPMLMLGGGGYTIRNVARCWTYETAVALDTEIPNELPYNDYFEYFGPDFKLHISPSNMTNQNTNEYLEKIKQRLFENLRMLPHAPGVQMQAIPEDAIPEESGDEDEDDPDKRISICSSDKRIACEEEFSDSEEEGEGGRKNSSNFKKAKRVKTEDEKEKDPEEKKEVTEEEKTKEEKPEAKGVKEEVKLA
Chain of Histone deacetylase 2 (Q92769 whole entry): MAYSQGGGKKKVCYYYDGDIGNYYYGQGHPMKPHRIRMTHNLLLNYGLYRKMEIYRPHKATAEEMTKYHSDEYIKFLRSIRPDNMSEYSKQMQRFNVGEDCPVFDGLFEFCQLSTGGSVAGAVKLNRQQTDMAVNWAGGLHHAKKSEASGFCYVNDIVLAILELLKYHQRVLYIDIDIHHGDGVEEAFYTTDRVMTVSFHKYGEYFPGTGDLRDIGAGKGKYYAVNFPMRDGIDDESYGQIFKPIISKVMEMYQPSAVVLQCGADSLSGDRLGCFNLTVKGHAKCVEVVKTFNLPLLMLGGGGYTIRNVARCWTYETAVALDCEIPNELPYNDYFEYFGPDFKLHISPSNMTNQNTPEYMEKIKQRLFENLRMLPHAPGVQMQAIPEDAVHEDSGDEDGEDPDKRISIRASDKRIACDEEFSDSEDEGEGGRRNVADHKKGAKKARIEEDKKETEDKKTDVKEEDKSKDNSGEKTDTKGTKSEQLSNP

Row | Ki (Histone deacetylase 1) [µM] | IC50 (MCF7 [1]) [µg/mL] | IC50 (HeLa [2]) [µg/mL] | IC50 (HeLa [3]) [µg/mL] | IC50 (HeLa [4]) [µg/mL] | IC50 (HCT-116 [5]) [µg/mL] | IC50 (HCT-116 [7]) [µg/mL] | IC50 (MCF7 [8]) [µg/mL] | IC50 (MCF7 [9]) [µg/mL] | Ki (Histone deacetylase 2) [µM] | Ki (Histone deacetylase 8) [µM] | IC50 (HCT-116 [12]) [µg/mL] | IC50 (Histone deacetylase) [µM] | inhibition [13] | Compound | IC50 (Vero [6]) [µg/mL] | IC50 (Vero [10]) [µg/mL] | IC50 (Vero [11]) [µg/mL]
1 | 2.5 | 18.1 (≈ 45.8 µM) | 9.33 (≈ 23.7 µM) | 14 (≈ 35.6 µM) | 55.2 (≈ 140 µM) | 8.53 (≈ 21.6 µM) | 7.33 (≈ 18.6 µM) | > 100 | 46.3 (≈ 117 µM) | 1.06 | 3.6 | 43.6 (≈ 111 µM) |  |  | CCC(C)Oc1ccc(/C=C/C(O)=C/C(=O)/C=C/c2ccc(O)c(OC)c2)cc1 (centres undefined) | > 100 | > 100 | > 100
2 |  | 2.03 (≈ 5.51 µM) | 3.56 (≈ 9.66 µM) | 3.57 (≈ 9.69 µM) | 5.39 (≈ 14.6 µM) | 2.67 (≈ 7.25 µM) | 2.4 (≈ 6.51 µM) | 2.94 (≈ 7.98 µM) | 2.08 (≈ 5.65 µM) |  |  | 3.83 (≈ 10.4 µM) |  |  | COc1cc(/C=C/C(=O)CC(=O)/C=C/c2ccc(O)c(OC)c2)ccc1O [CURCUMIN] | 11 (≈ 29.8 µM) | 17.9 (≈ 48.5 µM) | 25 (≈ 67.9 µM)

The next lines start with the compound.

Row | Compound | Ki (Histone deacetylase 1) [µM] | IC50 (MCF7 [1]) [µg/mL] | IC50 (HeLa [2]) [µg/mL] | IC50 (HeLa [3]) [µg/mL] | IC50 (HeLa [4]) [µg/mL] | IC50 (HCT-116 [5]) [µg/mL] | IC50 (HCT-116 [7]) [µg/mL] | IC50 (MCF7 [8]) [µg/mL] | IC50 (MCF7 [9]) [µg/mL] | Ki (Histone deacetylase 2) [µM] | Ki (Histone deacetylase 8) [µM] | IC50 (HCT-116 [12]) [µg/mL] | IC50 (Histone deacetylase) [µM] | inhibition [13] | IC50 (Vero [6]) [µg/mL] | IC50 (Vero [10]) [µg/mL] | IC50 (Vero [11]) [µg/mL]
3 | CCC(C)Oc1ccc(/C=C/C(=O)/C=C(O)/C=C/c2ccc(OC(C)CC)c(OC)c2)cc1OC (centres undefined) | 20.7 | 13.9 (≈ 28.9 µM) | 10.2 (≈ 21.2 µM) | 17.5 (≈ 36.4 µM) | > 100 | 10.8 (≈ 22.5 µM) | 7.89 (≈ 16.4 µM) | > 100 | 42.1 (≈ 87.6 µM) | 7.47 | 10.2 | 28.7 (≈ 59.7 µM) |  |  | > 100 | > 100 | > 100
4 | COc1cc(CNC(=O)CCCCC(O)CC(C)C)ccc1O (centres undefined) |  |  |  |  |  |  |  |  |  |  |  |  | 72 |  |  |  | 
5 | COc1cc(/C=C/C(=O)/C=C(O)/C=C/c2ccc(OCC(=O)O)c(OC)c2)ccc1OCC(=O)O | 1.96 | > 100 | > 100 | > 100 | > 100 | > 100 | > 100 | > 100 | > 100 | 3.99 | 14.2 | > 100 |  |  | > 100 | > 100 | > 100
6 | COc1cc(/C=C/C(=O)/C=C(O)/C=C/c2ccc(OC(C)C(N)=O)c(OC)c2)ccc1OC(C)C(N)=O (centres undefined) | 0.936 | 30.7 (≈ 60.2 µM) | 19.6 (≈ 38.3 µM) | 25.8 (≈ 50.5 µM) | 32.3 (≈ 63.3 µM) | 23.7 (≈ 46.4 µM) | 14.6 (≈ 28.6 µM) | 51.4 (≈ 101 µM) | 38.3 (≈ 75.1 µM) | 0.55 | 0.88 | 27.9 (≈ 54.7 µM) |  | Active | 18.7 (≈ 36.5 µM) | 25.6 (≈ 50.1 µM) | > 100
